MrgX1 agonist: activates human MrgX1 receptor signaling | MrgX1-HEK293 cells, Fluo-4 calcium fluorescence, agonist mode; hits give high values | AID 588627 | Q96LB2 | B-score at 10 µM | 310,000 tested, 0.44% active;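 active = calcium response B-score plate-corrected fluorescence ratio at least 3 library SD, with starting fluorescence B-score inside 5 SD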
Target sequence (Q96LB2 whole entry, looked up): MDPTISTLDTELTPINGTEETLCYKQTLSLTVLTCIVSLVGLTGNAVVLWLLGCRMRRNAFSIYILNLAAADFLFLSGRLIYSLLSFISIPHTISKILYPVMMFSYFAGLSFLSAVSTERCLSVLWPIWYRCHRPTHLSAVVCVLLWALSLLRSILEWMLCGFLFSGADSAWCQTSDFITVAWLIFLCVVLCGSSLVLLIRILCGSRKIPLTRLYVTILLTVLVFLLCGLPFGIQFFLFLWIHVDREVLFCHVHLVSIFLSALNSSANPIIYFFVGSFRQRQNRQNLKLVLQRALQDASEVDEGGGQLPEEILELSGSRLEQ
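System – MrgX1-expressing HEK293 cells · Incubation – cells plated overnight, dye loaded 0.5 h 37 °C, 0.5 h room temperature · Technique – kinetic Fluo-4 NW fluorescence of intracellular calcium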
MrgX1 allo act: allosterically activates human MrgX1 receptor signaling | Q96LB2 | MrgX1-HEK293, Fluo-4 calcium flux, FDSS; hits give high values | B-score at 10 µM | 310,000 tested, 0.63% active | AID 588675;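 active = plate-corrected calcium response at least 3 library SD above typical, normal starting fluorescence, not activating the receptor alone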;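 also: compound read alongside a low EC10 to EC30 dose of BAM8-22 agonist; peak minus trough fluorescence over baseline measured at the second addition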
MrgX1 antag: blocks BAM8-22 activation of human MrgX1 receptor. 310,000 tested, 1.3% active. B-score at 10 µM. MRGX1-HEK293 calcium flux, Fluo-4, BAM8-22 antagonism; hits give low values;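 active = calcium-response B-score plate-corrected more than 3 library SD below zero, starting fluorescence within 5 deviations, no agonist response on first addition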;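 also: peak minus trough fluorescence over baseline after final BAM8-22 challenge near maximal dose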
RGS4 block: human RGS4 inhibition | HEK293 M3R/RGS4 inducible, Fluo-4 calcium flux; hits give high values; triggered by carbachol at its EC20 | B-score at 10 µM | 310,000 tested, 0.45% active | AID 463165;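 active = B-score, a plate-corrected calcium signal, over three deviations above library mean, with baseline fluorescence within five deviations of library mean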;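 also: RGS4 expression induced by doxycycline in cells with stable M3 receptor; B-score is computed from the integrated fluorescence ratio over baseline after carbachol; higher B-score means a larger calcium signal and so more RGS4 inhibition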
Target sequence (P49798 whole entry, looked up): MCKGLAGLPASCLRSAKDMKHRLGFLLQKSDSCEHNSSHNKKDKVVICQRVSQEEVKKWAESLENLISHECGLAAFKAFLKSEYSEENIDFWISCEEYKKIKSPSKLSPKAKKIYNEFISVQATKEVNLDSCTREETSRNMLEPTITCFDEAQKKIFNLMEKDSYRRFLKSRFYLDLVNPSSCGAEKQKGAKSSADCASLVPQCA
RGS4 act: RGS4 potentiation or activation; HEK293 M3R/inducible RGS4, carbachol calcium flux Fluo4; hits give low values; B-score at 10 µM; 310,000 tested, 0.92% active;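 active = B-score of the integrated calcium signal more than 4 SD below the library mean, with starting fluorescence not abnormally high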;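 also: negative B-score means reduced calcium response which marks RGS4 activation or potentiation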
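test system = M3R-expressing HEK293 line, RGS4 induced by doxycycline | probe or stimulus = carbachol at ECmax as muscarinic agonist stimulus | timing = dye loading 30 min 37 °C, buffer rest 30 min RT | signal = calcium dye Fluo4 fluorescence | evaluation = B score from integrated fluorescence ratio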
Starred values were filed as active, the others as inactive; i = inactive; . = no result given. Sampled rows, rich in hits. Any-hit rate of the full collection: about 3.5%.

SMILES	MrgX1 agonist	MrgX1 allo act	MrgX1 antag	RGS4 block	RGS4 act
Cc1cccc(-c2nnc(SC(C)C(=O)N3CCOCC3)o2)c1 (configuration not stated)	i	i	i	i	i
Cc1ccc(S(=O)(=O)n2c(C)nc3ccccc32)cc1	i	i	i	i	i
Cc1ccc(C(=O)Nc2ncc([N+](=O)[O-])s2)cc1	i	i	-4.54*	i	i
O=C(Cc1ccc(Cl)cc1)Nc1ccc(C(=O)N2CCOCC2)cc1	i	i	i	i	i
COCCNC(=S)N1CCC(C(=O)c2ccc(C)cc2)CC1	i	i	i	i	i
COc1ccc(CNC(=O)C2CCCN2C(=O)NCc2ccccc2)cc1 (configuration not stated)	i	i	i	i	i
CSc1nnc(NC(=O)c2cc(=O)c3cc(C)cc(C)c3o2)s1	i	10.5*	i	i	i
CN(CC(=O)NC1(C)CCS(=O)(=O)C1)S(=O)(=O)c1ccc(Cl)cc1 (configuration not stated)	i	i	i	i	i
O=C(CCN1CCC(c2ccc(Cl)s2)=N1)c1ccc(Cl)s1	i	i	-4.87*	i	i
O=C(c1ccc(NS(=O)(=O)c2ccc3[nH]c(=O)[nH]c3c2)cc1)N1CCN(c2ccccc2O)CC1	i	i	i	i	i
Cn1cc(-c2ccccc2C(=O)O)c(=O)c2cc(Cl)ccc21	i	i	i	i	i
CN1C(=O)/C(=C\c2ccc(N(C)C)cc2)OC1=S	63.1*	i	i	i	i
Cc1ccc(-c2nc3ccccc3[nH]2)cc1NC(=S)NC(=O)c1ccccc1Br	i	i	i	i	-7.09*
N#C/C(=C\c1ccc(Cl)cc1)c1nc2ncccc2[nH]1	i	18.8*	i	i	i
CCOC(=O)c1c(C)[nH]c(C(=O)OCc2ccccc2)c1C	i	i	i	i	i
Cc1nn(-c2ccccc2)c(Cl)c1CN(C(=O)CCl)c1cccc2ccccc12	i	10.5*	i	i	i
O=C(CSc1nnc(CCCN2C(=O)c3cccc4cccc(c34)C2=O)n1-c1ccccc1)N1CCN(CCO)CC1	i	i	i	i	i
COc1ccc(-c2nn(-c3ccccc3)cc2/C=N/N=C(N)N)cc1OC	44.4*	i	i	i	i
Cn1c(/C=C/c2ccc(Cl)cc2)nc2ccccc2c1=O	i	i	i	i	i
COC(=O)C1=C(C(=O)OC)[C@@H]2N(C)c3ccccc3[C@@]23C[C@@H](C(=O)OC)N(C(=O)c2ccc(Br)cc2)C3=N1	i	i	i	i	i
CC(=O)Nc1ccc2c(c1)c1ccccc1n2C(C)=O	i	i	i	i	i
Cc1cccc(CN2CCCC(C(=O)Nc3ccc(-c4cscn4)cc3)C2)c1 (configuration not stated)	i	i	i	i	-7.34*
NC(=O)C1CC(=O)N(c2ccc(OCc3ccc(Cl)cc3)cc2)C1 (configuration not stated)	i	i	i	i	i
Cc1ccc(C(=O)NNC(=O)c2cccc(C)c2)cc1	i	i	i	i	i
N#CC1=C(N)SC(N)=C(C#N)C1c1cccc(O)c1	39.1*	i	i	i	i
SMILES	MrgX1 agonist	MrgX1 allo act	MrgX1 antag	RGS4 block	RGS4 act
CCOc1c(OC(C)=O)ccc(/C=C2\N=C(SCC)SC2=O)c1[N+](=O)[O-]	i	i	i	i	-7.1*
C#CCOCCOCCOCCNc1nc(N2CCN(C(=O)CCCCCCCCCCNC(=O)[C@H]([C@@H](C)CC)n3cc(CCCCN=C(N)N)nn3)CC2)nc(N2CCN(C(=O)CCCCCCCCCCNC(=O)[C@H]([C@@H](C)CC)n3cc(CCCCN=C(N)N)nn3)CC2)n1	38.5*	i	i	.	.
CCc1ccc(OCC(=O)NNC(=O)Cc2ccc(S(=O)(=O)N3CCOCC3)s2)cc1	i	i	-6.9*	i	i
COc1ccc(NC(=O)COc2cccc3c2CCN(Cc2cccnc2)C3=O)c(OC)c1	i	i	i	i	i
O=C(/C=C/c1ccc(F)cc1)NC(=S)NNC(=O)[C@H]1C[C@@H]1c1ccccc1	42.8*	i	i	i	i
COc1cc(/C=N/NC(=O)c2ccccn2)ccc1OC(=O)c1cccs1	i	i	i	i	i
COc1cc(-c2noc(C)c2-c2ccc3[nH]ccc3c2)cc(OC)c1OC	i	i	i	i	-7.19*
S=C(Nc1ccc(Cl)cc1Cl)Nc1ccccc1Oc1ccccc1	i	i	i	i	i
O=C(Nc1ccccc1)c1cc2ccccc2c(=O)s1	i	i	-7.78*	i	i
CC1(C)CC(=O)C(C2C3=C(CC(C)(C)CC3=O)Oc3c(Br)cc(Br)cc32)=C(O)C1 (configuration not stated)	52.2*	i	i	i	i
Cc1cccc(NC(=S)NCC(C)CSc2ccc(Cl)cc2)c1 (configuration not stated)	i	i	-6.41*	i	i
COn1c(SC(C)C)nc2ccccc2c1=O	i	9.21*	i	i	i
CC1(C)CC(=O)C2=C(C1)OC(N)=C(C#N)C21C(=O)N(Cc2ccccc2Cl)c2ccccc21 (configuration not stated)	i	8.66*	i	i	i
COc1ccc(CNC(=O)C(C)n2nc(C)n3c(cc4occc43)c2=O)cc1 (configuration not stated)	i	i	-8.11*	i	i
CCOC(=O)c1c(C)[nH]c(C(=O)NCCc2ccc(OC)c(OC)c2)c1C	i	i	i	i	i
O=C1C2C3c4ccccc4C(c4ccccc43)C2C(=O)N1Cc1cccnc1 (configuration not stated)	i	i	i	i	i
Cc1ccccc1CS(=O)(=O)c1nnc([C@H](CC(C)C)NC(=O)OC(C)(C)C)o1	33.2*	i	i	i	i
Cc1oc(-c2ccc(Cl)cc2)nc1CS(=O)CC(=O)NCc1ccc2c(c1)OCO2 (configuration not stated)	i	i	-4.86*	i	i
CCOC(=O)c1c(-c2ccccc2)csc1NC(=O)CSc1nnc(C)s1	i	i	i	i	i
CCOc1ccc(OCCOC(=O)CNC(=O)c2ccc(Cl)cc2Cl)cc1	i	i	-7*	i	i
Cc1nnc(SCc2cccc([N+](=O)[O-])c2)s1	i	i	i	i	-7.08*
CCn1c(SCC(=O)NC2CC2)nnc1-c1ccc(C)cc1	i	i	i	i	i
Cc1ccc(S(=O)(=O)NC(C)C(=O)NC2CCCCCC2)cc1 (configuration not stated)	i	i	i	i	-7.24*

Source: PubChem (Johns Hopkins Ion Channel Center)
